Some results are limits rather than exact numbers.

The term Ki denotes a measure of affinity in units of concentration, obtained from inhibition or displacement. Lower therefore signals a stronger hold on the target. By inhibition is commonly meant the relative decrease from the control value, in per cent.

Experiment [1] concerns the target Adenosine receptor A2a (Homo sapiens, UniProt P29274). Kind of experiment: Displacement of [3H]MSX2 from human adenosine receptor A2A expressed in HEK293 cell membranes incubated for 30 mins by radioligand competition assay. Details: species or system Cell membrane.
The target of experiment [2] is T1, Adenosine receptor A2b (Homo sapiens, UniProt P29275).
T1 sequence (P29275 whole entry): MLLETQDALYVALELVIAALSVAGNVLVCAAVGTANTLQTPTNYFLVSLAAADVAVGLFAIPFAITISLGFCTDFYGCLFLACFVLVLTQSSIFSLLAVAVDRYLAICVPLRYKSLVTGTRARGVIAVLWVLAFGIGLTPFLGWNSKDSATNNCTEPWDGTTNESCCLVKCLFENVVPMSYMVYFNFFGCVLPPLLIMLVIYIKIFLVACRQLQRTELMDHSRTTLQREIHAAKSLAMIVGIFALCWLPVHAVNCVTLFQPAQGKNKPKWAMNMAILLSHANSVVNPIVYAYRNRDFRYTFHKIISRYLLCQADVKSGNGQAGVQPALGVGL
Briefly: Displacement of [3H]PSB-603 from human adenosine receptor A2B expressed in CHO cell membranes incubated for 75 mins by radioligand competition assay. Details: species or system Cell membrane.

In experiment [3] the target is Adenosine receptor A2a (Rattus norvegicus) (UniProt P30543). Kind of experiment: Displacement of [3H]MSX2 from adenosine receptor A2A in rat brain striatum membranes at 0.1 uM incubated for 30 mins by radioligand competition assay relative to control. As to conditions: Cell membrane. A digest of the protocol: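 A2A binding, [3H]MSX-2 1.0 nM. Membranes: rat brain striatum, or HEK293 cells expressing human A2A. Adenosine deaminase preincubation 20 min, then 30 min at rt in 50 mM Tris-HCl pH 7.4 with 2.5% DMSO. Nonspecific binding defined by 50 µM NECA. GF/B filtration, scintillation counting. Single-concentration percent inhibition, ≥3 experiments in duplicate or triplicate.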
(In general: Displacement assays read how much labelled ligand stays bound in the presence of the test substance.)

Experiment [4] concerns the target Adenosine receptor A2a (Rattus norvegicus, UniProt P30543). Kind of experiment: Displacement of [3H]MSX2 from adenosine receptor A2A in rat brain striatum membranes incubated for 30 mins by radioligand competition assay. The class given is cell membranes, Cell membrane.
For experiment [5], the target named is T2, Adenosine receptor A2b (Rattus norvegicus, UniProt P29276).
T2 sequence (P29276 whole entry): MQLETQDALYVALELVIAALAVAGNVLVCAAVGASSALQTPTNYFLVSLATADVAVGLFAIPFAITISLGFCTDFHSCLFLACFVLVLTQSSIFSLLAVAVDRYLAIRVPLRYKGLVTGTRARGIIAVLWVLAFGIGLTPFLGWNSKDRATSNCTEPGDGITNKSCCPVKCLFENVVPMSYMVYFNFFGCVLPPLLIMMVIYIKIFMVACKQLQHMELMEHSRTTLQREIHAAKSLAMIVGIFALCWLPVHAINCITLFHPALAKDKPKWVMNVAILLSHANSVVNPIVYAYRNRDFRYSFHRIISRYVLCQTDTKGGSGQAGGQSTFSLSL
Briefly: Displacement of [3H]PSB-603 from rat adenosine receptor A2B expressed in CHO cell membranes incubated for 75 mins by radioligand competition assay. Details: species or system Cell membrane. A digest of the protocol: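 CHO membranes expressing human or rat A2B, [3H]PSB-603 0.3 nM. Nonspecific binding defined by 10 µM DPCPX. Preincubated 20 min with adenosine deaminase, then 75 min at rt in Tris-HCl pH 7.4 with 2.5% DMSO. Filters washed with ice-cold 50 mM Tris-HCl containing 0.1% BSA; scintillation counting.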

Experiment [6] has as its target T3, Adenosine receptor A3 (Homo sapiens, UniProt P0DMS8).
T3 sequence (P0DMS8 whole entry): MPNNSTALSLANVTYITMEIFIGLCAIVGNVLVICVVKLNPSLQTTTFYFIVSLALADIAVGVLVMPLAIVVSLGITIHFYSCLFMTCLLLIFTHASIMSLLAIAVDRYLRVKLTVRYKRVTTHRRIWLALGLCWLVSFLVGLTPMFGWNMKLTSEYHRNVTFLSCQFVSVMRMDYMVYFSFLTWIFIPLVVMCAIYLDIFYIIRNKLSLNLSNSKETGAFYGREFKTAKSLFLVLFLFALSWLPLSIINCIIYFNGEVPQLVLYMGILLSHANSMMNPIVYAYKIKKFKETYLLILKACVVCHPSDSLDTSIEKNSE
Kind of experiment: Displacement of [3H]PSB-11 from human adenosine receptor A3 expressed in CHO cell membranes incubated for 60 mins by radioligand competition assay. Details: species or system Cell membrane.

In experiment [7] the target is T4, Adenosine receptor A1 (Homo sapiens, UniProt P30542).
T4 sequence (P30542 whole entry): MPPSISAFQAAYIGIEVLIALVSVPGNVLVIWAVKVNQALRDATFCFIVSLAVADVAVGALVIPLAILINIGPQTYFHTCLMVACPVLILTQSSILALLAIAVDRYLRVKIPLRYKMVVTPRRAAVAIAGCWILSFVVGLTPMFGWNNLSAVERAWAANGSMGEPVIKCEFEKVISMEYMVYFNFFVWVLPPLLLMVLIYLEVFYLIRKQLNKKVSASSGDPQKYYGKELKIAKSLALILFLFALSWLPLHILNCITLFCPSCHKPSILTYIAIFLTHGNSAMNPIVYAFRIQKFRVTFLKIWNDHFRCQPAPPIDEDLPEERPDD
Briefly: Displacement of [3H]CCPA from human adenosine receptor A1 expressed in CHO cell membranes incubated for 90 mins by radioligand competition assay. Details: species or system Cell membrane.

The target in experiment [8] is T5, Adenosine receptor A1 (Rattus norvegicus, UniProt P25099).
T5 sequence (P25099 whole entry): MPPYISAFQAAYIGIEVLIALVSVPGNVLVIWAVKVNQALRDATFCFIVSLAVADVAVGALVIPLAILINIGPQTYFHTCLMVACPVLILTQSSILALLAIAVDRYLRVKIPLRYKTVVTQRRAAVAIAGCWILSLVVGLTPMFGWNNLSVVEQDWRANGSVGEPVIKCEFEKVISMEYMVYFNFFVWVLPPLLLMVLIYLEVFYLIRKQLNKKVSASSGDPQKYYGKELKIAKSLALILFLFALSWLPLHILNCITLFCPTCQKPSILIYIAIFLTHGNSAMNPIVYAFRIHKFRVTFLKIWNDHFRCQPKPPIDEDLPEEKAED
Briefly: Displacement of [3H]CCPA from adenosine receptor A1 in rat brain cortex membranes incubated for 90 mins by radioligand competition assay. The class given is cell membranes, Cell membrane.

Experiment [9] concerns the target T6, Adenosine receptor A3 (Rattus norvegicus, UniProt P28647).
T6 sequence (P28647 whole entry): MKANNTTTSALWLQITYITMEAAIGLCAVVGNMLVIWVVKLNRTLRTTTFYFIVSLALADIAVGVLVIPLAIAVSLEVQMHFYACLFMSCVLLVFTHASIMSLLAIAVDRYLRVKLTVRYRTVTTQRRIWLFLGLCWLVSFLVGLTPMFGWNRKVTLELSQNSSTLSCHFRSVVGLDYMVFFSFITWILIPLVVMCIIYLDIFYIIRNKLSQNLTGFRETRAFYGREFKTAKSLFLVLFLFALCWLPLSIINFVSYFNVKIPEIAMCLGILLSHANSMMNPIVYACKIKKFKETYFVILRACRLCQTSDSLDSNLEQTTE
Briefly: Displacement of [3H]NECA from rat adenosine receptor A3 expressed in CHO cell membranes incubated for 60 mins by radioligand competition assay. Details: species or system Cell membrane.

Chain of Adenosine receptor A2a (Rattus norvegicus, UniProt P30543) (P30543 whole entry): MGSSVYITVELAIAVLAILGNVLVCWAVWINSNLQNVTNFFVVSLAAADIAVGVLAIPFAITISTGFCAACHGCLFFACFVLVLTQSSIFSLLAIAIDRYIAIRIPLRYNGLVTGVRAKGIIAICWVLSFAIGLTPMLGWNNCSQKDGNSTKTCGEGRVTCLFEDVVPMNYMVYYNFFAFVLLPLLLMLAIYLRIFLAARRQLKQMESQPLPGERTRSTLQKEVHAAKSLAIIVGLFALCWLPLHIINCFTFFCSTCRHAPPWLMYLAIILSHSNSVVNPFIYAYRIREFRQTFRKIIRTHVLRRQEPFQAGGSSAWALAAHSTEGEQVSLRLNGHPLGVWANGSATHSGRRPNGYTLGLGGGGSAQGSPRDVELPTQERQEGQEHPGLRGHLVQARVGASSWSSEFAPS
Chain of Adenosine receptor A2a (Rattus norvegicus) (P30543 whole entry): as above
Chain of Adenosine receptor A2a (Homo sapiens, UniProt P29274) (P29274 whole entry): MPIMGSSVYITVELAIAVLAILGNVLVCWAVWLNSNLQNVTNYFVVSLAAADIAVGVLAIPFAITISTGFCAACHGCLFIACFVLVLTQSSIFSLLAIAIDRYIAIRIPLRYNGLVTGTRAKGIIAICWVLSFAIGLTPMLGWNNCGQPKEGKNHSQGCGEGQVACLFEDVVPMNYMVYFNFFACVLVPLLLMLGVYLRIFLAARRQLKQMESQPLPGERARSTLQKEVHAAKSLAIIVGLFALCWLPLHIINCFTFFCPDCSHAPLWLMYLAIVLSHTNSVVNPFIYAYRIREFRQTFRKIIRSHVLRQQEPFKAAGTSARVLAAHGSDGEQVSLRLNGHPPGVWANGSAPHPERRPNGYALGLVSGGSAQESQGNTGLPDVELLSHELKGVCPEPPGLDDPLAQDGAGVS

`COc1ccc(C(=O)Nc2nc(-c3ccccc3)c(C(=O)c3ccc(Cl)cc3)s2)cc1`: the inhibitory constant (Ki) was greater than 1000 nM in [1]; greater than 100 nM in experiment [2]; greater than 1000 nM in experiment [4]; greater than 100 nM in experiment [5]; greater than 1000 nM in [6]; 32.3 nM in [7]. Moreover, the Ki in experiment [8] is 1.01 nM; in [9], greater than 10000 nM. In experiment [3], this molecule had an inhibition of 12%.
